Reference: ChEMBL document CHEMBL3286113, “New potent antibacterial oxazolidinone (MRX-I) with an improved class safety profile” (J Med Chem, 2014)
In brackets after ≈: the same amount, converted by molar mass.

Experiments:
Staphylococcus aureus [1] = experiment: Antibacterial activity against methicillin-sensitive Staphylococcus aureus isolate 15 in po dosed mouse systemic infection model; format: functional; settings: isolate 15, po
[2] = Tmax in po dosed dog; format: ADME, organism-based, Canis lupus familiaris; settings: in vivo
Rattus norvegicus [3] = experiment: Toxicity in female rat assessed as effect on neutrophil count at 100 mg/kg/day, po bid administered for 4 weeks (reference value: 22.4%); format: organism-based; parameters: route oral; settings: in vivo, 672 h
[4] = tested on: Staphylococcus epidermidis; experiment: Antibacterial activity against methicillin-sensitive Staphylococcus epidermidis; format: functional
[5] = Cmax in fasted human at 900 mg, po administered as single dose; format: ADME, organism-based; parameters: dose 900 mg, route oral; settings: in vivo
How it was run: (§1)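 Healthy volunteers (12; six of each sex) in a three-period Latin-square crossover. Each received single oral doses of 300, 600 and 900 mg under fasting conditions, with a 1-week washout between doses. Parameters from a noncompartmental model.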

[6] = AUC (0 to t) in female rat at 5 mg/kg, iv; format: ADME, organism-based; parameters: dose 5 mg/kg, route intravenous; settings: plasma
How it was run: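 Rat PK by gender, with single oral doses of 5, 15 and 45 mg/kg and an iv dose of 5 mg/kg. Tmax, Cmax, T1/2 and AUC0−t were reported per gender.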

Staphylococcus aureus [7] = experiment: Antibacterial activity against Staphylococcus aureus measured after 5 serial passages; format: functional
Rattus norvegicus [8] = experiment: Toxicity in rat assessed as mortality at 200 mg/kg, po bid administered for 4 weeks measured on day 14; format: organism-based; parameters: dose 200 mg/kg, route oral; settings: in vivo, 672 h
How it was run: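 Rats, 10 per gender per group, given drug orally twice daily at 20, 100 and 200/300 mg/kg/day for 4 weeks, then a 4-week recovery period. The top dose of 200 mg/kg/day was raised to 300 mg/kg/day on day 15. The comparator was dosed the same way at 100 and 200 mg/kg/day. Monitoring covered mortality, body weight, hematology and bone marrow, with blood taken for TK on days 1, 14 and 28.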

[9] = tested on: Staphylococcus saprophyticus; experiment: Antibacterial activity against Staphylococcus saprophyticus; format: functional
Streptococcus pneumoniae [10] = experiment: Antibacterial activity against penicillin-resistant Streptococcus pneumoniae isolate 0613; format: functional
[11] = Half life in female rat at 5 mg/kg, po; format: ADME, organism-based; parameters: dose 5 mg/kg, route oral; settings: in vivo
[12] = tested on: Streptococcus dysgalactiae subsp. equisimilis; experiment: Antibacterial activity against Streptococcus equisimilis; format: functional
Rattus norvegicus [13] = experiment: Drug uptake in rat at 20 to 300 mg/kg/day, po bid administered for 4 weeks measured after day 28; format: ADME, organism-based; parameters: route oral; settings: in vivo, 672 h
How it was run: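 Rats, 10 per sex per group, dosed orally twice daily at 20, 100 and 200 mg/kg/day for 4 weeks, then a 4-week recovery. The top dose was raised to 300 mg/kg/day on day 15. Toxicokinetic blood samples were drawn on days 1, 14 and 28.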

Staphylococcus = experiment: Antibacterial activity against coagulase-negative Staphylococcus; format: functional
[14] = Elimination half life in fasted human at 300 mg, po administered as single dose; format: ADME, organism-based; settings: in vivo, read-out: beta t1/2 (converted); how it was run: as §1
Staphylococcus aureus [15] = experiment: Antibacterial activity against methicillin-resistant Staphylococcus aureus; format: functional
Streptococcus pneumoniae [16] = experiment: Antibacterial activity against penicillin intermediate-sensitive Streptococcus pneumoniae ATCC 49619 clinical isolate; format: functional
[17] = Tmax in po dosed mouse; format: ADME, organism-based; settings: in vivo
Streptococcus sanguinis = experiment: Antibacterial activity against Streptococcus sanguinis; format: functional
[18] = Tmax in human at 900 mg, po administered as single dose at 30 mins post fat meal; format: ADME, organism-based; settings: in vivo
How it was run: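 Crossover study in 12 healthy subjects (six per gender). A single oral 900 mg dose was given either fasting or 30 min after a fat-containing meal. Tmax was taken from plasma PK.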

[19] = Tmax in po dosed rat; format: ADME, organism-based; settings: in vivo
[20] = Cmax in human at 800 mg, po administered as single dose with meal measured on day 15; format: ADME, organism-based; parameters: dose 800 mg, route oral; settings: in vivo
How it was run: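 Randomized, double-blind, placebo-controlled multiple-dose study in 32 healthy subjects, half male and half female. Each dose was taken with a meal, at 600 or 800 mg, 28 doses over 15 days. A single dose on days 1 and 15 gave full PK; BID (Q12h) dosing ran on days 2–14.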

Rattus norvegicus [21] = experiment: Toxicity in female rat assessed as effect on platelet count at 200 to 300 mg/kg/day, po bid administered for 4 weeks (reference value: 654.6 x 10^9/L); format: organism-based; parameters: route oral; settings: in vivo, 672 h
Staphylococcus aureus [22] = experiment: Antibacterial activity against methicillin-resistant Staphylococcus aureus isolate 0605; format: functional
[23] = Tmax in fasted human at 900 mg, po administered as single dose; format: ADME, organism-based; settings: in vivo
How it was run: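 Randomized single-dose, three-period Latin-square crossover in 12 healthy volunteers (six per gender), fasting. Single oral doses of 300, 600 and 900 mg were separated by a 1-week washout. PK parameters were derived by noncompartmental analysis.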

[24] = Half life in po dosed rat; format: ADME, organism-based; settings: in vivo
Cytochrome P450 2E1 = Cytochrome P450 2E1 (Homo sapiens, UniProt P05181); experiment: Inhibition of CYP2E1 (unknown origin); format: ADME
Enterococcus faecalis [25] = experiment: Antibacterial activity against vancomycin-sensitive Enterococcus faecalis ATCC 29212 in po dosed mouse systemic infection model; format: functional; settings: ATCC 29212, po
[26] = biological target: T1, Amine oxidase [flavin-containing] A (Homo sapiens, UniProt P21397); experiment: Inhibition of MAO-A (unknown origin) using tyramine as substrate after 30 to 60 mins by fluorescence plate reader analysis
T1 sequence (P21397 whole entry): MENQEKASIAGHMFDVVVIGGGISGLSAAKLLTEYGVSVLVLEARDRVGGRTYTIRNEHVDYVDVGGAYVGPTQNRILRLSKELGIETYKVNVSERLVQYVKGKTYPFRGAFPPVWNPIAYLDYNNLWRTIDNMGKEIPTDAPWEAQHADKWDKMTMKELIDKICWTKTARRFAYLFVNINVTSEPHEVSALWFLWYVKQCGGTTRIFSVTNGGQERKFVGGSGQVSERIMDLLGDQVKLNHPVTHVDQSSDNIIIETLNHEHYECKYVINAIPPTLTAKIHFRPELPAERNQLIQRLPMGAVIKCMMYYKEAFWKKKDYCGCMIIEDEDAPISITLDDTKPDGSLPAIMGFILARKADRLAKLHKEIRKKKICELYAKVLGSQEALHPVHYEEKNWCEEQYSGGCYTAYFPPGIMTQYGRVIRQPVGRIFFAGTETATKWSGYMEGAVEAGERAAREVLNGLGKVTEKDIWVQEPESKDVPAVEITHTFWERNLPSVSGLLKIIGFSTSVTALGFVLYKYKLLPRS

[27] = Half life in po dosed mouse; format: ADME, organism-based; settings: in vivo
[28] = Tmax in human at 800 mg, po administered as single dose with meal measured on day 1; format: ADME, organism-based; settings: in vivo
How it was run: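 Randomized, double-blind, placebo-controlled multiple-dose study in 32 healthy subjects, half male and half female. Dosing was 600 or 800 mg orally with a meal, 28 doses over 15 days. A single dose was given on days 1 and 15 for full PK, with Q12h (BID) dosing on days 2−14.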

[29] = Elimination half life in human at 900 mg, po administered as single dose at 30 mins post fat meal; format: ADME, organism-based; settings: in vivo, read-out: beta t1/2 (converted)
How it was run: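 Crossover study in 12 subjects (six of each sex). Each got a single oral 900 mg dose either fasted or 30 min after a fat-containing meal.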

Enterococcus faecalis [30] = experiment: Antibacterial activity against vancomycin-sensitive Enterococcus faecalis ATCC 29212; format: functional

Sequence of Cytochrome P450 2E1 (P05181 whole entry): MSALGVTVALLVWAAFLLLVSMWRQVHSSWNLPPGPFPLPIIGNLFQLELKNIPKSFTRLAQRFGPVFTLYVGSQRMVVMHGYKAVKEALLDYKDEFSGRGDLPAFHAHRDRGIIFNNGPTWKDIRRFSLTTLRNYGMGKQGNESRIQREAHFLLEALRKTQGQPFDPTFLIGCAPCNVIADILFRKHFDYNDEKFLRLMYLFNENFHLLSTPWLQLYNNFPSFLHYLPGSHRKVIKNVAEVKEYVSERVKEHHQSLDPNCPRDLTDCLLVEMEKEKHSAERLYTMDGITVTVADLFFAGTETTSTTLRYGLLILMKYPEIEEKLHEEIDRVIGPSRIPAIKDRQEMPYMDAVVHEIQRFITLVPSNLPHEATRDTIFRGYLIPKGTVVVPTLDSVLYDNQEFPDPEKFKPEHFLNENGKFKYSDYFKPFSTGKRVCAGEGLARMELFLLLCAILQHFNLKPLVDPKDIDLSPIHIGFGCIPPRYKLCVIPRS

O=C1C=CN(c2c(F)cc(N3C[C@H](CNc4ccon4)OC3=O)c(F)c2F)CC1 [CONTEZOLID]
ED50 (Staphylococcus aureus [1]): 5.7 mg/kg
Tmax [2]: 0.5 h
Activity (Rattus norvegicus [3]): 18.4%
MIC [4]: 0.25 µg/mL (≈ 0.612 µM)
MIC50 [4]: 0.25 µg/mL (≈ 0.612 µM)
MIC90 [4]: 0.5 µg/mL (≈ 1.22 µM)
Cmax [5]: 15200 ng/mL
AUC(0-t) [6]: 25200 ng·h/mL
MIC (Staphylococcus aureus [7]): 2 µg/mL (≈ 4.9 µM)
Activity (Rattus norvegicus [8]): Toxic
MIC50 [9]: 0.5 µg/mL (≈ 1.22 µM)
MIC90 [9]: 1 µg/mL (≈ 2.45 µM)
MIC (Streptococcus pneumoniae [10]): 2 µg/mL (≈ 4.9 µM)
half-life [11]: 2.07 h
MIC [12]: 1 µg/mL (≈ 2.45 µM)
MIC50 [12]: 1 µg/mL (≈ 2.45 µM)
MIC90 [12]: 1 µg/mL (≈ 2.45 µM)
Drug uptake (Rattus norvegicus [13]): Not Active
MIC50 (Staphylococcus): 0.5 µg/mL (≈ 1.22 µM)
MIC90 (Staphylococcus): 0.5 µg/mL (≈ 1.22 µM)
half-life [14]: 2.18 h
MIC90 (Staphylococcus aureus [15]): 0.5 µg/mL (≈ 1.22 µM)
MIC (Streptococcus pneumoniae [16]): 1 µg/mL (≈ 2.45 µM)
Tmax [17]: 0.5 h
MIC (Streptococcus sanguinis): 0.25 µg/mL (≈ 0.612 µM)
Tmax [18]: 1.63 h
Tmax [19]: 0.5 h
Cmax [20]: 26400 ng/mL
Activity (Rattus norvegicus [21]): 464.2 ×10⁹ /L
MIC (Staphylococcus aureus [22]): 2 µg/mL (≈ 4.9 µM)
Tmax [23]: 1.4 h
half-life [24]: 1.5 h
IC50 (Cytochrome P450 2E1): 9.6 µM
ED50 (Enterococcus faecalis [25]): 14.1 mg/kg
IC50 [26]: 103 µM
half-life [27]: 1 h
Tmax [28]: 0.85 h
half-life [29]: 2.7 h
MIC (Enterococcus faecalis [30]): 1 µg/mL (≈ 2.45 µM)
